# According to ChEMBL document CHEMBL1649314, “Experimental murine scedosporiosis: histopathology and azole treatment” (2010):
# Calls of active or inactive are those of the source. The calls are words filed in the database; no cut-off is given here.
# Assays:
# Assay type in all cases: functional, organism-based
# Scedosporium aurantiacum [1] = experiment: Antifungal activity against Scedosporium aurantiacum CBS 116910 infected in immunosuppressed OF1 mouse assessed as reduction in kidney fungal burden at 20 mg/kg, po BID administered 24 hrs postinfection for 10 days measured after 20 days; set-up: dose 20 mg/kg
# Scedosporium boydii [2] = experiment: Antifungal activity against Scedosporium boydii FMR 8627 infected in immunosuppressed OF1 mouse assessed as reduction in brain fungal burden at 40 mg/kg, po BID administered 24 hrs postinfection for 10 days measured after 20 days; set-up: dose 40 mg/kg
# Scedosporium aurantiacum [3] = experiment: Antifungal activity against Scedosporium aurantiacum IHEM 15458 infected in immunosuppressed OF1 mouse assessed as reduction in brain fungal burden at 40 mg/kg, po BID administered 24 hrs postinfection for 10 days measured after 20 days; set-up: dose 40 mg/kg
# [4] = Antifungal activity against Scedosporium aurantiacum IHEM 15458 infected in immunosuppressed OF1 mouse assessed as prolonged survival of mouse at 10 mg/kg, po BID administered 24 hrs postinfection for 10 days measured after 20 days; set-up: dose 10 mg/kg
# Method in brief: (§1)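 Male OF1 mice, groups of 10, immunosuppressed 1 day before infection with cyclophosphamide 200 mg/kg i.p. plus 5-fluorouracil 150 mg/kg i.v. Infected i.v. via tail vein with 1 × 10^4 CFU in 0.2 ml saline. Oral treatment began 24 h post-challenge for 10 days. Mice checked daily for 20 days. Survival by Kaplan-Meier, compared by log rank test.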
# Scedosporium boydii [5] = experiment: Antifungal activity against Scedosporium boydii FMR 6694 infected in immunosuppressed OF1 mouse assessed as reduction in kidney fungal burden at 10 mg/kg, po BID administered 24 hrs postinfection for 10 days measured after 20 days; set-up: dose 10 mg/kg
# Scedosporium apiospermum [6] = experiment: Antifungal activity against Scedosporium apiospermum IHEM 14464 infected in immunosuppressed OF1 mouse assessed as prolonged survival of mouse at 20 mg/kg, po BID administered 24 hrs postinfection for 10 days measured after 20 days; set-up: dose 20 mg/kg; method in brief: as §1
# Scedosporium apiospermum [7] = experiment: Antifungal activity against Scedosporium apiospermum CBS 117407 infected in immunosuppressed OF1 mouse assessed as reduction in brain fungal burden at 20 mg/kg, po BID administered 24 hrs postinfection for 10 days measured after 20 days; set-up: dose 20 mg/kg
# Scedosporium boydii [8] = experiment: Antifungal activity against Scedosporium boydii FMR 8627 infected in immunosuppressed OF1 mouse assessed as prolonged survival of mouse at 10 mg/kg, po BID administered 24 hrs postinfection for 10 days measured after 20 days; set-up: dose 10 mg/kg
# Method in brief: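 Male OF1 mice were immunosuppressed 1 day before infection with cyclophosphamide 200 mg/kg i.p. plus 5-fluorouracil 150 mg/kg i.v. They were infected i.v. via a lateral tail vein with 1 × 10^4 CFU/mouse in 0.2 ml saline. Oral dosing was 10 or 20 mg/kg twice daily, or 20 or 40 mg/kg once daily (those mice and controls drank grapefruit juice from day −3). Dosing ran 24 h post-challenge for 10 days; 10 mice/group; observed daily to day 20; Kaplan-Meier with log rank test.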
# [9] = Antifungal activity against Scedosporium aurantiacum CBS 116910 infected in immunosuppressed OF1 mouse assessed as prolonged survival of mouse at 20 mg/kg, po BID administered 24 hrs postinfection for 10 days measured after 20 days; set-up: dose 20 mg/kg; method in brief: as §1
# Scedosporium apiospermum [10] = experiment: Antifungal activity against Scedosporium apiospermum IHEM 14464 infected in immunosuppressed OF1 mouse assessed as reduction in kidney fungal burden at 10 mg/kg, po BID administered 24 hrs postinfection for 10 days measured after 20 days; set-up: dose 10 mg/kg
# Scedosporium boydii [11] = experiment: Antifungal activity against Scedosporium boydii FMR 8627 infected in immunosuppressed OF1 mouse assessed as reduction in kidney fungal burden at 10 mg/kg, po BID administered 24 hrs postinfection for 10 days measured after 20 days; set-up: dose 10 mg/kg
# Scedosporium apiospermum [12] = experiment: Antifungal activity against Scedosporium apiospermum IHEM 14464 infected in immunosuppressed OF1 mouse assessed as reduction in brain fungal burden at 40 mg/kg, po BID administered 24 hrs postinfection for 10 days measured after 20 days; set-up: dose 40 mg/kg
# Scedosporium boydii [13] = experiment: Antifungal activity against Scedosporium boydii FMR 8627 infected in immunosuppressed OF1 mouse assessed as reduction in kidney fungal burden at 20 mg/kg, po BID administered 24 hrs postinfection for 10 days measured after 20 days; set-up: dose 20 mg/kg
compound,measurement,setting,value
CC[C@@H]([C@H](C)O)n1ncn(-c2ccc(N3CCN(c4ccc(OC[C@@H]5CO[C@@](Cn6cncn6)(c6ccc(F)cc6F)C5)cc4)CC3)cc2)c1=O [POSACONAZOLE],Activity,Scedosporium aurantiacum [1],Active
same,Activity,Scedosporium boydii [2],Active
same,Activity,Scedosporium aurantiacum [3],Active
same,Activity,[4],Active
same,Activity,Scedosporium boydii [5],inactive
same,Activity,Scedosporium apiospermum [6],Active
same,Activity,Scedosporium apiospermum [7],Active
same,Activity,Scedosporium boydii [8],Active
same,Activity,[9],Active
same,Activity,Scedosporium apiospermum [10],Active
same,Activity,Scedosporium boydii [11],Active
same,Activity,Scedosporium apiospermum [12],Active
same,Activity,Scedosporium boydii [13],Active
